ChEMBL document CHEMBL2390941 (Bioorg Med Chem Lett, 2013)
Converted amounts (≈) assume the structure as drawn. The source made the active and inactive calls. No cut-off for these calls is given here.

Tests used:
[1] = target: T1, Enoyl-acyl carrier reductase (Toxoplasma gondii, UniProt Q6UCJ9); assay: Inhibition of Toxoplasma gondii enoyl acyl-carrier protein reductase
T1 sequence (Q6UCJ9 whole entry): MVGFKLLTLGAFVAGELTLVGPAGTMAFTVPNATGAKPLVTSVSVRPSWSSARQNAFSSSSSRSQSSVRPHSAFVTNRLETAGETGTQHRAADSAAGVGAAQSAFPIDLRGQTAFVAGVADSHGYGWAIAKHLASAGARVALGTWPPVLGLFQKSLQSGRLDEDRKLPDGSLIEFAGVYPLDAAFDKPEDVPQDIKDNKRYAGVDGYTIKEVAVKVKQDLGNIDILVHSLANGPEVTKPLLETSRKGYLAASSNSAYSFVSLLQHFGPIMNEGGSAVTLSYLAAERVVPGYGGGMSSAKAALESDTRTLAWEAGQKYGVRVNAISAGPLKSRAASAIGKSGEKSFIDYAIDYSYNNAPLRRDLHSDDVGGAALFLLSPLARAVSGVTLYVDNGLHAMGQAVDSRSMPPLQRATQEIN

[2] = system: Toxoplasma gondii; assay: Antiparasitic activity against tachyzoite of Toxoplasma gondii RH expressing yellow fluorescent protein infected in human foreskin fibroblasts after 72 hrs by fluorescence assay
[3] = system: HFF; assay: Cytotoxicity against HFF after 72 hrs by WST-1 assay; assay type: cell-based; conditions: human
Procedure, shortened: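 Uninfected human foreskin fibroblast host cells were incubated with compounds for 72 h. Viability was then assessed by WST-1 staining. The effect of DMSO levels in the culture medium was assessed alongside.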

[4] = system: Plasmodium falciparum; assay: Antiplasmodial activity against blood stage of drug-sensitive Plasmodium falciparum D6; assay type: functional
Procedure, shortened: (§1)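 Blood-stage parasites tested in a dose-response growth inhibition assay; values reported in ng/ml.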

[5] = system: Plasmodium falciparum; assay: Antiplasmodial activity against blood stage of drug-resistant Plasmodium falciparum TM91C235; assay type: functional; procedure, shortened: as §1
[6] = target: T2, Enoyl-acyl carrier reductase (Toxoplasma gondii) (UniProt Q6UCJ9); assay: Inhibition of Toxoplasma gondii enoyl acyl-carrier protein reductase at 1 uM
T2 sequence (whole entry): T1 sequence (Q6UCJ9 whole entry)

[7] = system: Toxoplasma gondii; assay: Antiparasitic activity against tachyzoite of Toxoplasma gondii RH expressing yellow fluorescent protein infected in human foreskin fibroblasts after 72 hrs by bacterial beta-galactosidase reporter gene assay; assay type: functional

Row | SMILES | IC50 [1] | MIC50 [2] | Activity [3] | Activity [4] | Activity [5] | inhibition [6] | MIC50 [7]
1 | Cc1cc(C(=O)NCc2ccc(Oc3ccc(Cl)cc3Cl)c(O)c2)no1 | 0.019 µM |  |  |  |  |  | 
2 | Oc1cc(Cl)ccc1Oc1ccc(Cl)cc1Cl [TRICLOSAN] |  | 5 µM (≈ 1.45 µg/mL) | > 10 µM | inactive | inactive | 98% | 
3 | CCCc1cc(-c2ccc(Oc3ccc(CNC(=O)c4cc(C)on4)cc3O)c(Cl)c2)no1 | 0.137 µM | 4 µM (≈ 1.87 µg/mL) | > 10 µM | >10000 ng/mL |  | 89% | 
4 | CCCc1cc(-c2ccc(Oc3ccc(C#N)cc3O)c(Cl)c2)no1 | 0.029 µM |  | > 10 µM | > 2440 ng/mL | inactive | 94% | 4 µM (≈ 1.42 µg/mL)
5 | N#Cc1ccc(Oc2ccc(-c3cc(CCO)on3)cc2Cl)c(O)c1 | 0.034 µM |  | > 10 µM | >10000 ng/mL |  | 94% | 8 µM (≈ 2.85 µg/mL)
